# Assay results from ChEMBL document CHEMBL1140372, “Synthesis, structure-activity relationships, and biological properties of 1-heteroaryl-4-[omega-(1H-indol-3-yl)alkyl]piperazines, novel potential antipsychotics combining potent dopamine D2 receptor antagonism with potent serotonin reuptake inhibition” (J Med Chem, 2005).
# Columns and labels:
# D(2) dopamine receptor [1] = biological target: T1, D(2) dopamine receptor (Homo sapiens, UniProt P14416); assay: In vitro inhibitory constant against [3H]spiperone binding to human dopamine D2 receptor expressed in CHO cells; format: cell-based
# [2] = biological target: Sodium-dependent serotonin transporter (Rattus norvegicus, UniProt P31652); assay: In vitro inhibitory constant against [3H]paroxetine binding to rat frontal cortex membrane serotonin reuptake site; format: tissue-based
# In short: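 Rat frontal cortex membranes; serotonin reuptake sites labelled with [3H]paroxetine in competition binding. Ki (nM) calculated from at least three independent experiments.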
# [3] = biological target: Sodium-dependent serotonin transporter (Mus musculus) (UniProt Q60857); assay: Effective dose against potentiation of 5-HTP induced serotonin syndrome in mice upon oral administration (Serotonin reuptake inhibitory activity); format: functional, organism-based
# D(2) dopamine receptor [4] = biological target: T1, D(2) dopamine receptor; assay: In vitro inhibitory constant against [3H]spiperone binding to human dopamine D2 receptor expressed in CHO cells; NA= not active; format: cell-based
# In short: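 Membrane preparation from CHO cells transfected with human D2L receptor; competition binding against [3H]spiperone.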
# Chain of Sodium-dependent serotonin transporter (Mus musculus) (Q60857 whole entry): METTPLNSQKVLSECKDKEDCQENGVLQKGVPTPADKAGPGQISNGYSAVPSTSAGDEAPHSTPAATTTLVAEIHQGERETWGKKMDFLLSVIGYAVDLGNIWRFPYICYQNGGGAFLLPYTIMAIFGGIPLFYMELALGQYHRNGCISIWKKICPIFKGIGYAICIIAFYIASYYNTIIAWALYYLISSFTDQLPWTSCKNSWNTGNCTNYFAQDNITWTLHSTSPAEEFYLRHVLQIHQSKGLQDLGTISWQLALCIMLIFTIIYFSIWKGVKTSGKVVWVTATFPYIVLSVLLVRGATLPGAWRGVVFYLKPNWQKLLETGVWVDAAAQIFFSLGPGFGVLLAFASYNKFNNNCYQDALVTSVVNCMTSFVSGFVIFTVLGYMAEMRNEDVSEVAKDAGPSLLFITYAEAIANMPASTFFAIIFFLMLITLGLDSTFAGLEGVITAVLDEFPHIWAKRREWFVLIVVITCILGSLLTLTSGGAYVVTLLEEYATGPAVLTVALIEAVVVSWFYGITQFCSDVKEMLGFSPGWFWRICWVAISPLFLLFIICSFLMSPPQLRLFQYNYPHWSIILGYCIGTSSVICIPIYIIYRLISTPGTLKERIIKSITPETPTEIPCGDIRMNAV
# T1 sequence (P14416 whole entry): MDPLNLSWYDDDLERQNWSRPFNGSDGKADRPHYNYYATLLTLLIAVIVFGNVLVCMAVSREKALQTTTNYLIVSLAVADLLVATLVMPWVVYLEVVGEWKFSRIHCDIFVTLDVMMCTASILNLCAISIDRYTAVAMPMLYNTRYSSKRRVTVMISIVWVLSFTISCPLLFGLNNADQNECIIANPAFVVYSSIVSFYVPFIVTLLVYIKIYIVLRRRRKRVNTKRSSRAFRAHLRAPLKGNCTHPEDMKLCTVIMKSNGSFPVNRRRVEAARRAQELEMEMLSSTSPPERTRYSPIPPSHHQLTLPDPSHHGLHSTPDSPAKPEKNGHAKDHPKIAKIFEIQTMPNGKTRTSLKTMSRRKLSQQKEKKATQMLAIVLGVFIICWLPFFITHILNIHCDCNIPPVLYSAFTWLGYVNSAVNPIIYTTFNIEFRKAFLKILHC
# Chain of Sodium-dependent serotonin transporter (P31652 whole entry): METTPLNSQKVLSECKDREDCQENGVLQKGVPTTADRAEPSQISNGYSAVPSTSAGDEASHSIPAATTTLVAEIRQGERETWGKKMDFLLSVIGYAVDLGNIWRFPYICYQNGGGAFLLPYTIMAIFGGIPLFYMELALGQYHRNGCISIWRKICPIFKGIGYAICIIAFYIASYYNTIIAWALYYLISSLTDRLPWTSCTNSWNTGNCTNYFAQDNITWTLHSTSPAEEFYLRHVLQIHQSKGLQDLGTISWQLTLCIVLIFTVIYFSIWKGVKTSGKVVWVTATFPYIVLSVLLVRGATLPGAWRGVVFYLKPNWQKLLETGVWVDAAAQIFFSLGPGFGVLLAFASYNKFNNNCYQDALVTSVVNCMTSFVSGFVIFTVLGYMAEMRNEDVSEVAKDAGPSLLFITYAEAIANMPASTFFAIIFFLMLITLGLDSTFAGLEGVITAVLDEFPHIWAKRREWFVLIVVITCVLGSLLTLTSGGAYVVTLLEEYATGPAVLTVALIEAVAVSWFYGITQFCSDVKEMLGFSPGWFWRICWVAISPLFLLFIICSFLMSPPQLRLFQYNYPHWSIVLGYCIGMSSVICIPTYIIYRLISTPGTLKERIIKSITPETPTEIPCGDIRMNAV
SMILES,Ki (D(2) dopamine receptor [1]) [nM],Ki [2] [nM],ED50 [3] [mg/kg],Ki (D(2) dopamine receptor [4])
C[C@H]1Oc2c(cccc2N2CCN(CCCc3c[nH]c4c(F)cccc34)CC2)NC1=O,5.3,2.4,30,
CC1CNc2cccc(N3CCN(CCCc4c[nH]c5ccccc45)CC3)c2C1 (stereo unspecified),15,2.7,> 100,
CN1CCCc2c1cccc2N1CCN(CCCc2c[nH]c3ccccc23)CC1,90,7.4,,
O=C1CCc2c(cccc2N2CCN(CCCc3c[nH]c4ccccc34)CC2)N1,11.4,1.5,9,
Fc1ccc2c(CCCN3CCN(c4cccc5c4OCCO5)CC3)c[nH]c2c1,,,30,
CC1Oc2c(N3CCN(CCCc4c[nH]c5ccccc45)CC3)cccc2N(C)C1=O (stereo unspecified),35.7,1.4,5.6,
c1cc2c(c(N3CCN(CCCCCc4c[nH]c5ccccc45)CC3)c1)OCCO2,9.1,,,
c1cc2c(c(N3CCN(CCCCc4c[nH]c5ccccc45)CC3)c1)OCCO2,5.1,60,> 30,
C[C@H]1Oc2c(cccc2N2CCN(CCCc3c[nH]c4ccc(F)cc34)CC2)NC1=O,6.9,0.2,0.15,
C[C@@H]1Oc2c(cccc2N2CCN(CCCc3c[nH]c4ccc(F)cc34)CC2)NC1=O,4.7,0.7,0.7,
Clc1ccc2c(CCCN3CCN(c4cccc5c4OCCO5)CC3)c[nH]c2c1,2.1,,86,
C[C@@H]1Oc2c(cccc2N2CCN(CCCc3c[nH]c4c(F)cccc34)CC2)NC1=O,1,3,10,
CC1Oc2c(cccc2N2CCN(CCCc3c[nH]c4ccccc34)CC2)NC1=O (stereo unspecified),4.5,0.4,3,
c1cc2c(c(N3CCN(CCCc4c[nH]c5ccccc45)CC3)c1)OCCN2,17.9,1.5,100,
c1cc2c(c(N3CCN(CCCc4c[nH]c5ccccc45)CC3)c1)OCCO2,21,,22,
c1cc2c(c(N3CCN(CCCc4c[nH]c5ccccc45)CC3)c1)CCCN2,11.3,1.1,15,

SMILES,Ki (D(2) dopamine receptor [1]) [nM],Ki [2] [nM],ED50 [3] [mg/kg],Ki (D(2) dopamine receptor [4])
Fc1cccc2[nH]cc(CCCN3CCN(c4cccc5c4OCCO5)CC3)c12,8.1,,32,
O=C1COc2c(cccc2N2CCN(CCCc3c[nH]c4ccccc34)CC2)N1,4.3,0.6,30,
Clc1cccc2c(CCCN3CCN(c4cccc5c4OCCO5)CC3)c[nH]c12,15.5,,,
c1ccc2c(CCC3CCNCC3)c[nH]c2c1 [INDALPINE],,,,Not Active
Clc1ccc2[nH]cc(CCCN3CCN(c4cccc5c4OCCO5)CC3)c2c1,31.6,0.5,,
Clc1cccc2[nH]cc(CCCN3CCN(c4cccc5c4OCCO5)CC3)c12,24,,,
c1cc2c(c(N3CCN(CCCc4c[nH]c5ccccc45)CC3)c1)CCCO2,20.3,,100,
c1cc2c(c(N3CCN(CCc4c[nH]c5ccccc45)CC3)c1)OCCO2,45,12,,
Cc1ccc2[nH]cc(CCCN3CCN(c4cccc5c4OCCO5)CC3)c2c1,,0.4,,
C[C@@H]1Oc2c(cccc2N2CCN(CCCc3c[nH]c4ccccc34)CC2)NC1=O,1,1,> 10,
C[C@H]1Oc2c(cccc2N2CCN(CCCc3c[nH]c4ccccc34)CC2)NC1=O,8.7,0.5,3,
CC1(C)Oc2c(cccc2N2CCN(CCCc3c[nH]c4ccccc34)CC2)NC1=O,7.4,2.8,7.3,
Fc1cccc2c(CCCN3CCN(c4cccc5c4OCCO5)CC3)c[nH]c12,10.6,,28.4,
COc1ccc2[nH]cc(CCCN3CCN(c4cccc5c4OCCO5)CC3)c2c1,15,,,
Cc1cccc2c(CCCN3CCN(c4cccc5c4OCCO5)CC3)c[nH]c12,15.9,,,
Fc1ccc2[nH]cc(CCCN3CCN(c4cccc5c4OCCO5)CC3)c2c1,19,,2,
